Measurements: ChEMBL document CHEMBL1156077, “Piperazinyl-glutamate-pyrimidines as potent P2Y12 antagonists for inhibition of platelet aggregation” (Bioorg Med Chem Lett, 2009)

Assays:
[1] = Selectivity for human P2Y12 receptor over P2Y13
P2Y purinoceptor 12 [2] = biological target: T1, P2Y purinoceptor 12 (Homo sapiens, UniProt Q9H244); experiment: Ratio of compound IC50 to thienopyrimidine IC50 for P2Y12 receptor in human platelet rich plasma assessed as inhibition of ADP-induced platelet aggregation by light transmission aggregometry
Method in brief: (§1)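 Human platelet-rich plasma was pre-incubated 5 min at 37 °C with compound across seven concentrations (10 down to 0.156). Aggregation was started with ADP (20, final) and followed by light transmission at 626 nm for 15 min at 37 °C. Duplicate concentration-response data were read at the 15-min end-point. IC50 was divided by the IC50 of the thienopyrimidine reference run on the same plate.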

[3] = Selectivity for human P2Y12 receptor over P2Y1
P2Y purinoceptor 12 [4] = biological target: T1, P2Y purinoceptor 12; experiment: Binding affinity at human recombinant P2Y12 receptor expressed in CHO cells by radioligand binding assay; assay type: cell-based
Method in brief: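 Washed membranes from CHO cells transfected with synthetic human P2Y12 gene. Compounds as 7-point threefold dilutions, triplicate, 1 h at room temperature. Nonspecific binding defined with 300 nM 2-MeSADP. Filtered, washed with ice-cold Tris pH 7.4. Single-site fit; IC50 converted to Ki by Cheng–Prusoff, geometric mean of n≥2.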

P2Y purinoceptor 12 [5] = biological target: T1, P2Y purinoceptor 12; experiment: Ratio of compound IC50 to AZD-6140 IC50 for P2Y12 receptor in human platelet rich plasma assessed as inhibition of ADP-induced platelet aggregation by light transmission aggregometry
Method in brief: as §1, with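 “AZD-6140” for “the thienopyrimidine reference”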

T1 sequence (Q9H244 whole entry): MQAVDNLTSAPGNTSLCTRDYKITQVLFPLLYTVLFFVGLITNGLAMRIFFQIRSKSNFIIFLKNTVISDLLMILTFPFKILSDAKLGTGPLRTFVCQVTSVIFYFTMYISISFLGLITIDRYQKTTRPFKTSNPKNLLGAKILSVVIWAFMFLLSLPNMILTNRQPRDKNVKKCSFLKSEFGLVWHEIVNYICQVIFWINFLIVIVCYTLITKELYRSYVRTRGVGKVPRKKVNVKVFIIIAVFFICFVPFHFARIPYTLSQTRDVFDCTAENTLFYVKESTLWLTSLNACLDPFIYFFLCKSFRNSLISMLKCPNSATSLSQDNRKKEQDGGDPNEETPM

Structure (SMILES) | fold change (FC) [1] | Ratio IC50 (P2Y purinoceptor 12 [2]) | fold change (FC) [3] | Ki (P2Y purinoceptor 12 [4]) [nM] | Ratio IC50 (P2Y purinoceptor 12 [5])
CCCCOC(=O)N1CCN(C(=O)[C@H](CCC(=O)O)NC(=O)c2cc(OCC3CCNCC3)nc(-c3ccccc3)n2)CC1 | > 340 | 0.3 | > 340 | 16 | 1
CCCCOC(=O)N1CCN(C(=O)[C@H](CCC(=O)O)NC(=O)c2cc(N3CCC(C(=O)N4CCCC4)CC3)nc(-c3ccccc3)n2)CC1 | > 340 | 0.08 | > 340 | 0.7 | 0.4
CCCCCOC(=O)N1CCN(C(=O)[C@H](CCC(=O)O)NC(=O)c2cc(N3CCC(CC(=O)N4CCC4)CC3)nc(-c3ccccc3)n2)CC1 | > 340 | 0.2 | > 340 | 0.92 | 1.1
CCCCCOC(=O)N1CCN(C(=O)[C@H](CCC(=O)O)NC(=O)c2cc(N3CCC(N)CC3)nc(-c3ccccc3)n2)CC1 | > 340 | 0.2 | > 340 | 0.69 | 0.5
CCCCCOC(=O)N1CCN(C(=O)[C@H](CCC(=O)O)NC(=O)c2cc(N3CCN(CC(=O)N(C)C)CC3)nc(-c3ccccc3)n2)CC1 | > 340 | 0.1 | > 340 | 2.6 | 0.5
CCCCOC(=O)N1CCN(C(=O)[C@H](CCC(=O)O)NC(=O)c2cc(N3CCC(OC)CC3)nc(-c3ccccc3)n2)CC1 | > 340 | 0.4 | > 340 | 1.4 | 2.7
CCCCCOC(=O)N1CCN(C(=O)[C@H](CCC(=O)O)NC(=O)c2cc(N3CCC(N4CCOCC4)CC3)nc(-c3ccccc3)n2)CC1 | > 340 | 0.2 | > 340 | 2.9 | 0.7
CCCCCOC(=O)N1CCN(C(=O)[C@H](CCC(=O)O)NC(=O)c2cc(NCCCN(C)C)nc(-c3ccccc3)n2)CC1 | > 340 | 0.6 | > 340 | 4.8 | 1.7
CCCCCOC(=O)N1CCN(C(=O)[C@H](CCC(=O)O)NC(=O)c2nc(-c3ccccc3)cc(N3CCN(C)CC3)n2)CC1 | > 340 | 1.8 | > 340 | 11 | 8.1
CCCCCOC(=O)N1CCN(C(=O)[C@H](CCC(=O)O)NC(=O)c2nc(-c3ccccc3)cc(N3CCC(CNCC)CC3)n2)CC1 | > 340 | 0.4 | > 340 | 11 | 1.6
CCCCOC(=O)N1CCN(C(=O)[C@H](CCC(=O)O)NC(=O)c2cc(OC3CCNCC3)nc(-c3ccccc3)n2)CC1 | > 340 | 0.3 | > 340 | 11 | 1.7
CCCCCOC(=O)N1CCN(C(=O)[C@H](CCC(=O)O)NC(=O)c2cc(N3CCC(C)CC3)nc(-c3ccccc3)n2)CC1 | > 340 | – | > 340 | 7.5 | –
CCCCCOC(=O)N1CCN(C(=O)[C@H](CCC(=O)O)NC(=O)c2nc(-c3ccccc3)cc(N3CCOCC3)n2)CC1 | > 340 | – | > 340 | 11 | –
CCCCCOC(=O)N1CCN(C(=O)[C@H](CCC(=O)O)NC(=O)c2cc(N3CCC(CCN)CC3)nc(-c3ccccc3)n2)CC1 | > 340 | 0.1 | > 340 | 2.7 | 0.4
CCCCCOC(=O)N1CCN(C(=O)[C@H](CCC(=O)O)NC(=O)c2nc(-c3ccccc3)cc(N3CCC(C(=O)N(CC)CC)CC3)n2)CC1 | > 340 | 0.4 | > 340 | 3.6 | 1.5
CCCCOC(=O)N1CCN(C(=O)[C@H](CCC(=O)O)NC(=O)c2cc(N3CCC(CCOC)CC3)nc(-c3ccccc3)n2)CC1 | > 340 | 0.5 | > 340 | 2 | 2.1
CCCCCOC(=O)N1CCN(C(=O)[C@H](CCC(=O)O)NC(=O)c2cc(NCCOC)nc(-c3ccccc3)n2)CC1 | > 340 | 0.5 | > 340 | 1.2 | 2.2
CCCCCOC(=O)N1CCN(C(=O)[C@H](CCC(=O)O)NC(=O)c2cc(N3CCC(CN(CC)CC)CC3)nc(-c3ccccc3)n2)CC1 | > 340 | 0.2 | > 340 | 0.61 | 0.8
CCCCCOC(=O)N1CCN(C(=O)[C@H](CCC(=O)O)NC(=O)c2nc(-c3ccccc3)cc(N3CCN(C(C)=O)CC3)n2)CC1 | > 340 | 1.8 | > 340 | 29 | 8.9

Structure (SMILES) | fold change (FC) [1] | Ratio IC50 (P2Y purinoceptor 12 [2]) | fold change (FC) [3] | Ki (P2Y purinoceptor 12 [4]) [nM] | Ratio IC50 (P2Y purinoceptor 12 [5])
CCCCCOC(=O)N1CCN(C(=O)[C@H](CCC(=O)O)NC(=O)c2cc(N3CCC(CC(=O)NC)CC3)nc(-c3ccccc3)n2)CC1 | > 340 | 0.2 | > 340 | 0.9 | 1.2
CCCCCOC(=O)N1CCN(C(=O)[C@H](CCC(=O)O)NC(=O)c2cc(N3CCN(C(C)=O)CC3)nc(-c3ccccc3)n2)CC1 | > 340 | 0.3 | > 340 | 3.7 | 1
CCCCCOC(=O)N1CCN(C(=O)[C@H](CCC(=O)O)NC(=O)c2cc(N3CCC(CC(=O)N4CCCC4)CC3)nc(-c3ccccc3)n2)CC1 | > 340 | 0.3 | > 340 | 1.6 | 2
CCCCCOC(=O)N1CCN(C(=O)[C@H](CCC(=O)O)NC(=O)c2nc(-c3ccccc3)cc(N3CCC(N4CCOCC4)CC3)n2)CC1 | > 340 | 0.8 | > 340 | 5.9 | 3.9
CCCCCOC(=O)N1CCN(C(=O)[C@H](CCC(=O)O)NC(=O)c2cc(N3CCC(C(=O)N4CCC4)CC3)nc(-c3ccccc3)n2)CC1 | > 340 | 0.04 | > 340 | 0.83 | 0.3
CCCCCOC(=O)N1CCN(C(=O)[C@H](CCC(=O)O)NC(=O)c2cc(N3CCC(CCN4CCCC4)CC3)nc(-c3ccccc3)n2)CC1 | > 340 | 0.1 | > 340 | 2.1 | 0.5
CCCCCOC(=O)N1CCN(C(=O)[C@H](CCC(=O)O)NC(=O)c2nc(-c3ccccc3)cc(N3CCC(OCCO)CC3)n2)CC1 | > 340 | – | > 340 | 10 | –
CCCCCOC(=O)N1CCN(C(=O)[C@H](CCC(=O)O)NC(=O)c2nc(NC3CCN(C(C)C)CC3)cc(-c3ccccc3)n2)CC1 | > 340 | – | > 340 | 35 | –
CCCCCOC(=O)N1CCN(C(=O)[C@H](CCC(=O)O)NC(=O)c2nc(NCCCN(C)C)cc(-c3ccccc3)n2)CC1 | > 340 | – | > 340 | 38 | –
CCCCCOC(=O)N1CCN(C(=O)[C@H](CCC(=O)O)NC(=O)c2nc(-c3ccccc3)cc(N3CCN(C(=O)N(C)C)CC3)n2)CC1 | > 340 | – | > 340 | 14 | –
CCCCCOC(=O)N1CCN(C(=O)[C@H](CCC(=O)O)NC(=O)c2nc(-c3ccccc3)cc(N3CCC(CCOC)CC3)n2)CC1 | > 340 | – | > 340 | 8.4 | –
CCCCCOC(=O)N1CCN(C(=O)[C@H](CCC(=O)O)NC(=O)c2nc(-c3ccccc3)cc(N3CCC(COCCOC)CC3)n2)CC1 | > 340 | – | > 340 | 8.1 | –
CCCCOC(=O)N1CCN(C(=O)[C@H](CCC(=O)O)NC(=O)c2cc(OC(CC)C(=O)N(CC)CC)nc(-c3ccccc3)n2)CC1 (stereo not given in full) | > 340 | – | > 340 | 123 | –
CCCCCOC(=O)N1CCN(C(=O)[C@H](CCC(=O)O)NC(=O)c2nc(OCCOC)cc(-c3ccccc3)n2)CC1 | > 340 | – | > 340 | 1.2 | –
CCCCCOC(=O)N1CCN(C(=O)[C@H](CCC(=O)O)NC(=O)c2nc(NCCOC)cc(-c3ccccc3)n2)CC1 | > 340 | – | > 340 | 5.2 | –
CCCCOC(=O)N1CCN(C(=O)[C@H](CCC(=O)O)NC(=O)c2cc(N3CCC(N4CCCC4)CC3)nc(-c3ccccc3)n2)CC1 | – | 0.2 | – | 1.7 | 0.8
CCCCCOC(=O)N1CCN(C(=O)[C@H](CCC(=O)O)NC(=O)c2nc(-c3ccccc3)cc(N3CCC(OC)CC3)n2)CC1 | > 340 | – | > 340 | 7.4 | –
CCCCCOC(=O)N1CCN(C(=O)[C@H](CCC(=O)O)NC(=O)c2nc(NCC3CCNC3)cc(-c3ccccc3)n2)CC1 (stereo not given in full) | > 340 | – | > 340 | 19 | –
CCCCCOC(=O)N1CCN(C(=O)[C@H](CCC(=O)O)NC(=O)c2nc(OCCN(CC)CC)cc(-c3ccccc3)n2)CC1 | > 340 | – | > 340 | 184 | –
